From the RNAGym collection of RNA variant scans (doi:10.1038/s41586-018-0170-7)

B1: tRNA (parent)
chain: GUUCCGUUGGCGUAAUGGUAACGCGUCUCCCUCCUAAGGAGAAGACUGCGGGUUCGAGUCCCGUACGGAACG

Variants of: B1
Experiment: yeast fitness, log relative to wild type (ln ratio); higher = fitter; tRNA-Arg(CCU), competitive growth, 37 C, 1 M NaCl
Summary of the method: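 Variants were counted by 125 bp paired-end Illumina sequencing after pools of a combinatorial tRNA-Arg(CCU) library, held on a HIS3 centromeric plasmid in BY4742 lacking the chromosomal gene, grew ~6.5 generations (~26.5 h) in SC-HIS 1M NaCl at 37 °C. Each genotype's fitness is the natural log of its generations relative to the wild type's. Generations were OD-scaled log2 output/input frequencies, inverse-variance weighted over replicates.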

Row | Variant | yeast fitness (ln)
1 | AGUCCAUUGGCGUAAUGGUAACGCGUUUCCCUCCUAAGGAGACGACUGCGGGUUCGAGUCCCGUAAGGAUCG [G1A U2G G6A C27U A43C C66A A70U] | -0.249
2 | AGUCCAUUGGCGUAAUGGUAACGCGUCUCCCUCCUAAGGAGACGAUUGCGGGUUCGAGUCCCGUAUGGAGUG [G1A U2G G6A A43C C46U C66U A70G C71U] | -0.266
3 | AGUCCAUUGGCGUAAUGGUAACGCGUCUCCCUCCUAAGGAGACGAUUGCGGGUUCGAGUCCCGUAUGGAAUG [G1A U2G G6A A43C C46U C66U C71U] | -0.177
4 | AGUCCAUUGGCGUAAUGGUAACGCGUUUCCCUCCUAAGGAGACGACUGCGGGUUCGAGUCCCGUACGGAGUG [G1A U2G G6A C27U A43C A70G C71U] | -0.344
5 | AGUCCAUUGGCGUAAUGGUAACGCGUUUCCCUCCUAAGGAGACGACUGCGGGUUCGAGUCCCGUAUGGGGUG [G1A U2G G6A C27U A43C C66U A69G A70G C71U] | -0.563
6 | AGUCCAUUGGCGUAAUGGUAACGCGUCUCCCUCCUAAGGAGACGAUUGCGGGUUCGAGUCCCGUAUGGAACG [G1A U2G G6A A43C C46U C66U] | -0.23
7 | AGUCCAUUGGCGUAAUGGUAACGCGUCUCCCUCCUAAGGAGAAGACUGCGGGUUCGAGUCCCGUACGGGGCG [G1A U2G G6A A69G A70G] | -0.333
8 | AGUCCAUUGGCGUAAUGGUAACGCGUCUCCCUCCUAAGGAGAAGACUGCGGGUUCGAGUCCCGUACGGGUCG [G1A U2G G6A A69G A70U] | -0.153
9 | AGUCCAUUGGCGUAAUGGUAACGCGUCUCCCUCCUAAGGAGACGACUGCGGGUUCGAGUCCCGUAUGGGUCG [G1A U2G G6A A43C C66U A69G A70U] | -0.45
10 | AGUCCAUUGGCGUAAUGGUAACGCGUUUCCCUCCUAAGGAGAAGACUGCGGGUUCGAGUCCCGUACGGAACG [G1A U2G G6A C27U] | -0.0861
11 | AGUCCAUUGGCGUAAUGGUAACGCGUUUCCCUCCUAAGGAGACGAUUGCGGGUUCGAGUCCCGUACGGAUCG [G1A U2G G6A C27U A43C C46U A70U] | -0.215
12 | AGUCCAUUGGCGUAAUGGUAACGCGUUUCCCUCCUAAGGAGACGAUUGCGGGUUCGAGUCCCGUACGGAGCG [G1A U2G G6A C27U A43C C46U A70G] | -0.224
13 | AGUCCAUUGGCGUAAUGGUAACGCGUCUCCCUCCUAAGGAGACGAUUGCGGGUUCGAGUCCCGUACGGAAUG [G1A U2G G6A A43C C46U C71U] | -0.23
14 | AGUCCAUUGGCGUAAUGGUAACGCGUUUCCCUCCUAAGGAGACGAUUGCGGGUUCGAGUCCCGUACGGGUUG [G1A U2G G6A C27U A43C C46U A69G A70U C71U] | -0.443
15 | AGUCCAUUGGCGUAAUGGUAACGCGUCUCCCUCCUAAGGAGACGAUUGCGGGUUCGAGUCCCGUAUGGGGUG [G1A U2G G6A A43C C46U C66U A69G A70G C71U] | -0.206
16 | AGUCCAUUGGCGUAAUGGUAACGCGUCUCCCUCCUAAGGAGACGACUGCGGGUUCGAGUCCCGUAUGGAUCG [G1A U2G G6A A43C C66U A70U] | -0.434
17 | AGUCCAUUGGCGUAAUGGUAACGCGUUUCCCUCCUAAGGAGACGAUUGCGGGUUCGAGUCCCGUAUGGAAUG [G1A U2G G6A C27U A43C C46U C66U C71U] | -0.29
18 | AGUCCAUUGGCGUAAUGGUAACGCGUCUCCCUCCUAAGGAGACGACUGCGGGUUCGAGUCCCGUAUGGAUUG [G1A U2G G6A A43C C66U A70U C71U] | -0.443
19 | AGUCCAUUGGCGUAAUGGUAACGCGUCUCCCUCCUAAGGAGACGACUGCGGGUUCGAGUCCCGUAAGGGGUG [G1A U2G G6A A43C C66A A69G A70G C71U] | -0.253

Row | Variant | yeast fitness (ln)
20 | AGUCCAUUGGCGUAAUGGUAACGCGUCUCCCUCCUAAGGAGACGACUGCGGGUUCGAGUCCCGUAAGGAUCG [G1A U2G G6A A43C C66A A70U] | -0.216
21 | AGUCCAUUGGCGUAAUGGUAACGCGUCUCCCUCCUAAGGAGAAGACUGCGGGUUCGAGUCCCGUACGGGGUG [G1A U2G G6A A69G A70G C71U] | -0.298
22 | AGUCCAUUGGCGUAAUGGUAACGCGUUUCCCUCCUAAGGAGACGAUUGCGGGUUCGAGUCCCGUAUGGAGUG [G1A U2G G6A C27U A43C C46U C66U A70G C71U] | -0.286
23 | AGUCCAUUGGCGUAAUGGUAACGCGUUUCCCUCCUAAGGAGACGAUUGCGGGUUCGAGUCCCGUACGGAAUG [G1A U2G G6A C27U A43C C46U C71U] | -0.42
24 | AGUCCAUUGGCGUAAUGGUAACGCGUUUCCCUCCUAAGGAGACGAUUGCGGGUUCGAGUCCCGUACGGGGCG [G1A U2G G6A C27U A43C C46U A69G A70G] | -0.382
25 | AGUCCAUUGGCGUAAUGGUAACGCGUUUCCCUCCUAAGGAGACGAUUGCGGGUUCGAGUCCCGUACGGGUCG [G1A U2G G6A C27U A43C C46U A69G A70U] | -0.279
26 | AGUCCAUUGGCGUAAUGGUAACGCGUUUCCCUCCUAAGGAGACGACUGCGGGUUCGAGUCCCGUACGGGGUG [G1A U2G G6A C27U A43C A69G A70G C71U] | -0.354
27 | AGUCCAUUGGCGUAAUGGUAACGCGUUUCCCUCCUAAGGAGACGACUGCGGGUUCGAGUCCCGUACGGAGCG [G1A U2G G6A C27U A43C A70G] | -0.381
28 | AGUCCAUUGGCGUAAUGGUAACGCGUUUCCCUCCUAAGGAGACGACUGCGGGUUCGAGUCCCGUACGGAUCG [G1A U2G G6A C27U A43C A70U] | -0.26
29 | AGUCCAUUGGCGUAAUGGUAACGCGUCUCCCUCCUAAGGAGACGAUUGCGGGUUCGAGUCCCGUAUGGAGCG [G1A U2G G6A A43C C46U C66U A70G] | -0.181
30 | AGUCCAUUGGCGUAAUGGUAACGCGUCUCCCUCCUAAGGAGACGAUUGCGGGUUCGAGUCCCGUAUGGAUCG [G1A U2G G6A A43C C46U C66U A70U] | -0.306
31 | AGUCCAUUGGCGUAAUGGUAACGCGUCUCCCUCCUAAGGAGACGAUUGCGGGUUCGAGUCCCGUAAGGAUUG [G1A U2G G6A A43C C46U C66A A70U C71U] | -0.282
32 | AGUCCAUUGGCGUAAUGGUAACGCGUUUCCCUCCUAAGGAGACGACUGCGGGUUCGAGUCCCGUACGGGGCG [G1A U2G G6A C27U A43C A69G A70G] | -0.341
33 | AGUCCAUUGGCGUAAUGGUAACGCGUUUCCCUCCUAAGGAGACGACUGCGGGUUCGAGUCCCGUACGGGUCG [G1A U2G G6A C27U A43C A69G A70U] | -0.379
34 | AGUCCAUUGGCGUAAUGGUAACGCGUUUCCCUCCUAAGGAGACGAUUGCGGGUUCGAGUCCCGUAUGGGGCG [G1A U2G G6A C27U A43C C46U C66U A69G A70G] | -0.34
35 | AGUCCAUUGGCGUAAUGGUAACGCGUUUCCCUCCUAAGGAGACGAUUGCGGGUUCGAGUCCCGUAUGGGUCG [G1A U2G G6A C27U A43C C46U C66U A69G A70U] | -0.436
36 | AGUCCAUUGGCGUAAUGGUAACGCGUCUCCCUCCUAAGGAGAAGACUGCGGGUUCGAGUCCCGUACGGGUUG [G1A U2G G6A A69G A70U C71U] | -0.331
37 | AGUCCAUUGGCGUAAUGGUAACGCGUCUCCCUCCUAAGGAGACGAUUGCGGGUUCGAGUCCCGUAAGGAUCG [G1A U2G G6A A43C C46U C66A A70U] | -0.191
38 | AGUCCAUUGGCGUAAUGGUAACGCGUCUCCCUCCUAAGGAGACGAUUGCGGGUUCGAGUCCCGUAAGGAGCG [G1A U2G G6A A43C C46U C66A A70G] | -0.26
